Activity calls are given as the source filed them. The calls are words filed in the database; no cut-off is given here.
Legend:
[1] = target: Dipeptidyl peptidase 2 (Homo sapiens, UniProt Q9UHL4); experiment: In vitro inhibition of DPP-II
[2] = target: Dipeptidyl peptidase 8 (Homo sapiens, UniProt Q6V1X1); experiment: In vitro inhibition of DPP-8
[3] = target: T1, Prolyl endopeptidase FAP (Homo sapiens, UniProt Q12884); experiment: In vitro inhibition of FAP, seprase
T1 sequence (Q12884 whole entry): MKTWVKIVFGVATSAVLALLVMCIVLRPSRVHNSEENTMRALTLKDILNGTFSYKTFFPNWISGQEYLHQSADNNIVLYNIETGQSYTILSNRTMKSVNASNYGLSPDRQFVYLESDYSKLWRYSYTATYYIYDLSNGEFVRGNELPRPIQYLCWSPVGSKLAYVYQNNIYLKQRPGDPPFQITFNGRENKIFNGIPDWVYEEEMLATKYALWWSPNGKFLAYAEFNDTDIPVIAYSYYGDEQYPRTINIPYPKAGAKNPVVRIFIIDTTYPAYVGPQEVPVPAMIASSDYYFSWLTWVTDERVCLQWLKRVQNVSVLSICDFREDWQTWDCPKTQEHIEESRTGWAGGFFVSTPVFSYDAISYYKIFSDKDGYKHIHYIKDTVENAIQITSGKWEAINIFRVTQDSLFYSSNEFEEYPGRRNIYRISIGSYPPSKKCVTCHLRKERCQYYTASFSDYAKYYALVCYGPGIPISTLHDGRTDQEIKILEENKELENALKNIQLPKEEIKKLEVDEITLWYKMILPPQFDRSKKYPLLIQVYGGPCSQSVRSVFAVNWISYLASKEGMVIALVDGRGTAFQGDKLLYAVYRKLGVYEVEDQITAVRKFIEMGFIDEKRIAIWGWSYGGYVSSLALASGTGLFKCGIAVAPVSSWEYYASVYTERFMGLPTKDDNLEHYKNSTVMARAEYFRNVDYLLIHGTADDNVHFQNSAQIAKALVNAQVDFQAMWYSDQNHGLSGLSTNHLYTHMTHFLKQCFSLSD
Summary of the method: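 FAP cDNA was cloned into the pBacPAC8-CD5 vector, then the enzyme was expressed and purified. Activity was measured with Gly-Pro-pNA as substrate at 6 mM.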

[4] = species: Rattus norvegicus; details: 10 mg/kg
[5] = target: Dipeptidyl peptidase 4 (Rattus norvegicus) (UniProt P14740); experiment: Ex vivo inhibition of plasma DPP-4 activity in rats 30 minutes after 10 mg/kg oral dose; type: functional, organism-based; design: dose 10 mg/kg; details: at 10 mg/kg
Sequence of Dipeptidyl peptidase 4 (Rattus norvegicus) (P14740 whole entry, looked up): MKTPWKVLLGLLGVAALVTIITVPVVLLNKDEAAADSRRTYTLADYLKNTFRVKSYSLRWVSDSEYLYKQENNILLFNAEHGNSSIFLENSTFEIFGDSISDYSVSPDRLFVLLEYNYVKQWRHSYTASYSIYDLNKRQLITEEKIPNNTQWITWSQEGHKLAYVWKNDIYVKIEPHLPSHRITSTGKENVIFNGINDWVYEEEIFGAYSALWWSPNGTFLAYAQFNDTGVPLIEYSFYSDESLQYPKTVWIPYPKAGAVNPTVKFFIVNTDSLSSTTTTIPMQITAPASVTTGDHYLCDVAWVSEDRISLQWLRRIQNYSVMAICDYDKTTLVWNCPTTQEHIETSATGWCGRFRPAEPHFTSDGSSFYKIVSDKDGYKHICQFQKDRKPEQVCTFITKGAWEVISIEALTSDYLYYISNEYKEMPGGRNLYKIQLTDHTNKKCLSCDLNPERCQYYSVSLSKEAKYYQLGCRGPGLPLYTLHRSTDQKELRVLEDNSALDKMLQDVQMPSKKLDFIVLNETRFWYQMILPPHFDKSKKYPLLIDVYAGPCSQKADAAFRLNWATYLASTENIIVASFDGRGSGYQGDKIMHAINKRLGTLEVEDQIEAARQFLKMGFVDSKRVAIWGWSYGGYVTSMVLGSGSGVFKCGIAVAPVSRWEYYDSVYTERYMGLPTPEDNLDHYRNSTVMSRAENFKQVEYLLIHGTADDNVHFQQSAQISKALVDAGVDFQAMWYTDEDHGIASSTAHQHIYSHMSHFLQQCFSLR
Summary of the method: (§1)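 Adult male Wistar rats got a single oral gavage dose of 10 mg/kg at 0 h. Blood was collected over time and plasma DPP-IV activity was read as the cleavage rate of Gly-Pro-AMC. Means ± SEM, n = 4/group.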

[6] = target: Dipeptidyl peptidase 4 (Rattus norvegicus) (UniProt P14740); experiment: Ex vivo inhibition of plasma DPP-4 activity in rats 8 hours after 10 mg/kg oral dose; type: functional, organism-based; design: dose 10 mg/kg; details: at 10 mg/kg; summary of the method: as §1

Sequence of Dipeptidyl peptidase 8 (Q6V1X1 whole entry): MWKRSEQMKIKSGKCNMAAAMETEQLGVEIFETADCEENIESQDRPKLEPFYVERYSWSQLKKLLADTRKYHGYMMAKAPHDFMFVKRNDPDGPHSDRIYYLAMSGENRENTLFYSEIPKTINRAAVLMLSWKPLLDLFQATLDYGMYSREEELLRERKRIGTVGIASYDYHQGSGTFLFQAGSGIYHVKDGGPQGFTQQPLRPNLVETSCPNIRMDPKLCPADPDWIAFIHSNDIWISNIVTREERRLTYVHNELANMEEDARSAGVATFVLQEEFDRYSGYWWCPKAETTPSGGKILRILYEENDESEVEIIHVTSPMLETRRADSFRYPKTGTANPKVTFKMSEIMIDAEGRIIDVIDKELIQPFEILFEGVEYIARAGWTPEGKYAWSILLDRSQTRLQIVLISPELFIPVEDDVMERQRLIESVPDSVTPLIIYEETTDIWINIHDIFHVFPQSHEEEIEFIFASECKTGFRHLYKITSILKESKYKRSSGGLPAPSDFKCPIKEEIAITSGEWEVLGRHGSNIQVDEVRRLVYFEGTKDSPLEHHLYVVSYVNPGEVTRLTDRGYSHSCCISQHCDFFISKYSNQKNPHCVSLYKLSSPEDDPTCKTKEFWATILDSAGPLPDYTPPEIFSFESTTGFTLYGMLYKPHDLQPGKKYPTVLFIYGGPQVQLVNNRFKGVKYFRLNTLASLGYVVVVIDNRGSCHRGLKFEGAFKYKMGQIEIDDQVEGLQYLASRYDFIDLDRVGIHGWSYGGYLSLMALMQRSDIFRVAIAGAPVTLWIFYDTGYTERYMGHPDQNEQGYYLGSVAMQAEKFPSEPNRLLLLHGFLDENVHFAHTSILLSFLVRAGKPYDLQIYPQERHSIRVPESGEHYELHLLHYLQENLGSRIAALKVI

Row | Compound | IC50 [1] [µM] | IC50 [2] [µM] | IC50 [3] [µM] | inhibition [4] | inhibition [5] [%] | inhibition [6] [%]
1 | CC(C)(CC(=O)NCCc1cccc(C(F)(F)F)c1)NCC(=O)N1CCC[C@H]1C#N | > 20 | > 20 | > 20 |  |  | 
2 | CC(C)(CC(=O)NC(C)(C)Cc1ccccc1)NCC(=O)N1CCC[C@H]1C#N | > 20 | > 20 | > 20 |  |  | 
3 | CC(C)(CC(=O)NCc1ccccc1)NCC(=O)N1CCC[C@H]1C#N | > 20 | > 20 | > 20 |  |  | 
4 | C[C@@H](CC(=O)NC(C)(C)c1ccccc1)NCC(=O)N1CCC[C@H]1C#N | > 20 |  |  |  |  | 
5 | CC(C)(CC(=O)Nc1ccc(F)c(F)c1)NCC(=O)N1CCC[C@H]1C#N | > 20 | > 20 | > 20 |  |  | 
6 | N#C[C@@H]1CCCN1C(=O)CNCCC(=O)NCCc1ccccc1 |  |  | > 20 |  |  | 
7 | N#C[C@@H]1CCCN1C(=O)CNCCC(=O)NCc1ccccc1 |  |  | > 20 |  |  | 
8 | COc1ccc(NC(=O)CC(C)(C)NCC(=O)N2CCC[C@H]2C#N)c(OC)c1OC | > 20 | > 20 | > 20 |  |  | 
9 | CC(C)(CC(=O)NCCc1ccccc1C(F)(F)F)NCC(=O)N1CCC[C@H]1C#N | > 20 | > 20 | > 20 |  |  | 
10 | CC(C)(CC(=O)NCCc1ccccn1)NCC(=O)N1CCC[C@H]1C#N | > 20 | > 20 | > 20 | Active |  | 
11 | CC(C)(CC(=O)NCCc1ccc(Cl)c(Cl)c1)NCC(=O)N1CCC[C@H]1C#N | > 20 | > 20 | > 20 |  |  | 
12 | COc1ccc(CCNC(=O)CC(C)(C)NCC(=O)N2CCC[C@H]2C#N)cc1OC | > 20 | > 20 | > 20 |  |  | 
13 | CC(C)(CC(=O)Nc1ccc(-c2ccccc2)cc1)NCC(=O)N1CCC[C@H]1C#N | 0.8 | > 20 | > 20 |  |  | 
14 | CC(C)(CC(=O)NCCc1ccc(C(F)(F)F)cc1)NCC(=O)N1CCC[C@H]1C#N | > 20 | > 20 | > 20 |  |  | 
15 | C[C@H](CC(=O)NC(C)(C)c1ccccc1)NCC(=O)N1CCC[C@H]1C#N | > 20 |  | > 20 |  |  | 
16 | Cc1ccc(CCNC(=O)CC(C)(C)NCC(=O)N2CCC[C@H]2C#N)cc1 | > 20 | > 20 | > 20 |  |  | 
17 | CC(C)(CC(=O)NC(C)(C)c1ccccc1)NCC(=O)N1CCC[C@H]1C#N | > 20 | > 20 | > 20 |  |  | 
18 | Cc1ccc(NC(=O)CC(C)(C)NCC(=O)N2CCC[C@H]2C#N)cc1C | > 20 | > 20 | > 20 |  |  | 
19 | CC(C)(CC(=O)Nc1ccc(F)cc1)NCC(=O)N1CCC[C@H]1C#N | > 20 | > 20 | > 20 |  |  | 
20 | COc1ccc(NC(=O)CC(C)(C)NCC(=O)N2CCC[C@H]2C#N)cc1OC | > 20 | > 20 | > 20 | Active | > 80 | > 50
21 | COc1ccc(NC(=O)CC(C)(C)NCC(=O)N2CCC[C@H]2C#N)cc1 | > 20 | > 20 | > 20 |  |  | 
22 | CC(C)(NC(=O)CCNCC(=O)N1CCC[C@H]1C#N)c1ccccc1 | > 20 |  | > 20 |  |  | 
23 | CC(C)(CC(=O)NCCc1ccccc1)NCC(=O)N1CCC[C@H]1C#N | > 20 | > 20 | > 20 |  |  | 
24 | CC(C)(CC(=O)Nc1ccccc1)NCC(=O)N1CCC[C@H]1C#N | > 20 | > 20 | > 20 |  |  | 
25 | CC(C)(CC(=O)NCc1ccccn1)NCC(=O)N1CCC[C@H]1C#N | > 20 | > 20 | > 20 |  |  | 

Source: ChEMBL document CHEMBL1137592, “3-[2-((2S)-2-cyano-pyrrolidin-1-yl)-2-oxo-ethylamino]-3-methyl-butyramide analogues as selective DPP-IV inhibitors for the treatment of type-II diabetes” (Bioorg Med Chem Lett, 2007)
